Assay results taken from publication PMC7787346 (Clinical cancer research : an official journal of the …, 2019).
“Also recorded” adds a separate entry of the source.

Experiments:
[1] = Plasma pharmacokinetics of selinexor; format: in vivo, human; settings: for Tmax / AUC(0-t) / Cmax: human, plasma; for AUC(0-t): AUC0–8h
[2] = tested on: AML cell lines and AML patient cells; experiment: Preclinical combination studies of selinexor and daunorubicin; format: cell-based; settings: Supplementary Figs. S1 and S2, Supplementary Table S1
[3] = tested on: pediatric patients with relapsed or refractory acute leukemia; settings: selinexor plus fludarabine and cytarabine; cited from earlier work
gated CD34+ cells = experiment: Ex vivo sensitivity of patient bone marrow MNCs, flow cytometry for apoptosis; format: cell-based, human
Procedure, shortened: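 Screening bone marrow aspirates were Ficoll-enriched for mononuclear cells and plated at 3 million cells per mL. Cells were incubated 20 hours with titrated test compound, alone or combined with 40 µmol/L cytarabine or 1 µmol/L daunorubicin. Apoptosis (active caspase-3) was measured by flow cytometry on gated CD34+ cells. Of 10 samples, 2 were excluded for low viability or <5% CD34+ cells, leaving 8.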

[4] = tested on: patients with previously untreated poor-risk AML; format: in vivo
[5] = tested on: patients with previously untreated poor-risk AML; experiment: Phase I trial of selinexor plus 7+3: response; format: in vivo, human; settings: for Median overall survival: 95% CI 3.74–NR
[6] = tested on: patients with previously untreated poor-risk AML; experiment: G-banding cytogenetic analysis of bone marrow aspirates at follow-up; format: in vivo, human
Procedure, shortened: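 G-banding cytogenetics was done on each patient's bone marrow aspirate at diagnosis and, for most patients, at response assessment. Marrow aspirations and biopsies for response were taken between days 28 and 72 after induction or reinduction: daunorubicin/cytarabine 7+3 (or 5+2) plus oral test compound at 60 or 80 mg.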

[7] = 16 response eligible patients, poor-risk by NCCN criteria
[8] = 19 patients evaluable for response
[9] = treatment failure (n = 9), baseline 1, 5 not assessed

For `O=C(/C=C\n1cnc(-c2cc(C(F)(F)F)cc(C(F)(F)F)c2)n1)NNc1cnccn1` [selinexor], the “Exposure (based on AUC) on days 1 and 15” value ([1]; day 1 versus day 15) was “similar”, the Tmax ([1]; oral, Mean Tmax, day 15, delayed absorption) was 4 h and the AUC(0-t) ([1]; po, 60 mg, selinexor 60 mg oral, day 1, 4 patients) was 1850 ± 972 ng·h/mL. The AUC(0-t) ([1]; po, 60 mg, selinexor 60 mg oral, day 15, 3 patients) was 1710 ± 1030 ng·h/mL, the Cmax ([1]; po, 60 mg, Cmax, selinexor 60 mg oral, day 1, 4 patients) was 457 ± 196 ng/mL and the Cmax ([1]; po, 60 mg, Cmax, selinexor 60 mg oral, day 15, 3 patients) was 392 ± 290 ng/mL. For the same compound, the Cmax ([1]; po, 60 mg, Mean Cmax, selinexor 60 mg oral, day 1, 4 patients) was 1030 nM, the Tmax ([1]; po, 60 mg, Tmax, selinexor 60 mg oral, day 1, 4 patients) was 2 ± 3.2 h and the Tmax ([1]; po, 60 mg, Tmax, selinexor 60 mg oral, day 15, 3 patients) was 4 ± 1.2 h. It also gave an AUC(0-t) ([1]; po, 80 mg, selinexor 80 mg oral, day 1, 17 patients) of 2590 ± 1110 ng·h/mL, an AUC(0-t) ([1]; po, 80 mg, selinexor 80 mg oral, day 15, 13 patients) of 2100 ± 1080 ng·h/mL and a Cmax ([1]; po, 80 mg, Cmax, selinexor 80 mg oral, day 1, 17 patients) of 601 ± 302 ng/mL. For the same compound, the Cmax ([1]; po, 80 mg, Cmax, selinexor 80 mg oral, day 15, 13 patients) was 482 ± 288 ng/mL, the Cmax ([1]; po, 80 mg, Mean Cmax, selinexor 80 mg oral, day 1, 17 patients) was 1360 nM and the Tmax ([1]; po, 80 mg, Tmax, selinexor 80 mg oral, day 1, 17 patients) was 2 ± 2.2 h. The Tmax ([1]; po, 80 mg, Tmax, selinexor 80 mg oral, day 15, 13 patients) was 4 ± 2.5 h, the “AUC0–8h” value ([1]; selinexor 60 mg oral, day 1, 4 patients) was 1,853 ng/h/mL and the “AUC0–8h” value ([1]; selinexor 80 mg oral, day 1, 17 patients) was 2,590 ng/h/mL. The “Interaction between selinexor and daunorubicin” value [2] was “strong synergistic interactions; also recorded: strong synergy”, the “Patients who tested negative for measurable residual disease” value [3] was 5 patients and the “Synergy between selinexor and daunorubicin” value (gated CD34+ cells; titrated selinexor with 1 µmol/L daunorubicin, patient samples ex vivo) was “no synergy”. The “Effects of the combination on apoptosis” value (gated CD34+ cells; titrated selinexor with 40 µmol/L cytarabine or 1 µmol/L daunorubicin) was “additive”, the “Patients who died during the treatment or follow-up phases” value ([4]; 21 patients, majority related to relapsed or refractory AML) was 62% and the “Grade 3/4 nonhematologic TEAE sepsis” value ([4]; grade 3/4, selinexor + 7+3, 21 patients) was 14%. The “Median time to a platelet count ≥50,000” value ([4]; human, in vivo) was 35 days, the “Median time to absolute neutrophil count (ANC) ≥500” value ([4]; human, in vivo) was 26 days and the “Patients with at least one grade 3/4 AE” value ([4]; human, in vivo) was 95%. For the same compound, the “Only grade 3 AE during maintenance therapy” value ([4]; in vivo) was “fatigue”, the “Patients who experienced at least 1 TEAE” value ([4]; in vivo) was “Every patient” and the “Patients who experienced diarrhea or hyponatremia” value ([4]; in vivo) was “None”. For the same compound, the “CRi after second induction” value ([5]; 6 patients who received a second induction (selinexor + 5+2)) was 17%, the CR/CRi rate ([5]; 7 evaluable patients with TP53 mutation at diagnosis (6 with complex karyotype)) was 43% and the “Median OS” value ([5]; 10 responding patients, median follow-up 28.9 months) was “not reached”. It also gave a CR/CRi rate ([5]; 16 evaluable patients treated at the RP2D (80 mg)) of 50%, a CR/CRi rate [5, 7] of 50% and a Treatment failures [5, 7] of 50%. For the same compound, the “Evaluable patients alive at 12 months (12-month OS)” value ([5]; 19 evaluable patients) was 47.4%, the Median overall survival ([5]; 19 evaluable patients, median follow-up 26.9 months) was 10.3 months and the “CR/CRi rate (overall response rate)” value [5, 8] was 53%. The “Patients who achieved CR” value [5, 8] was 42%, the “Patients who achieved CRi” value [5, 8] was 11% and the “Treatment failures due to refractory AML” value [5, 8] was 47%. The CR ([5]; age ≥60, n = 16) was 7 (44) no. (%), the “CR + CRi” value ([5]; age ≥60, n = 16) was 9 (56) no. (%) and the CRi ([5]; age ≥60, n = 16) was 2 (13) no. (%). For the same compound, the Treatment failure ([5]; age ≥60, n = 16) was 7 (44) no. (%), the CR ([5]; age ≥70, n = 8) was 3 (38) no. (%) and the “CR + CRi” value ([5]; age ≥70, n = 8) was 3 (38) no. (%). For the same compound, the CRi ([5]; age ≥70, n = 8) was 0 (0) no. (%), the “Patients alive at median follow-up” value ([5]; all 21 patients, median follow-up 28.9 months) was 38% and the Median overall survival ([5]; entire cohort, n = 21) was 10.3 months. The CR ([5]; evaluable patients, n = 19) was 8 (42.1) no. (%), the “CR + CRi” value ([5]; evaluable patients, n = 19) was 10 (52.6) no. (%) and the CRi ([5]; evaluable patients, n = 19) was 2 (10.5) no. (%). The Treatment failure ([5]; evaluable patients, n = 19) was 9 (47.4) no. (%), the Responders alive ([5]; median follow-up of 28.9 months) was 60% and the “Responding patients who remained in CR/CRi” value ([5]; median follow-up of over 2 years, all underwent allogeneic stem cell transplant in first remission) was 5 of 10. The CR/CRi rate ([5]; patients who had previously received a hypomethylating agent (8 patients)) was 13%, the CR ([5]; prior HMA, n = 8) was 1 (13) no. (%) and the “CR + CRi” value ([5]; prior HMA, n = 8) was 1 (13) no. (%). For the same compound, the CRi ([5]; prior HMA, n = 8) was 0 (0) no. (%), the Treatment failure ([5]; prior HMA, n = 8) was 7 (87) no. (%) and the CR ([5]; sAML, n = 12) was 3 (25) no. (%). For the same compound, the “CR + CRi” value ([5]; sAML, n = 12) was 4 (33) no. (%), the CRi ([5]; sAML, n = 12) was 1 (8) no. (%) and the Treatment failure ([5]; sAML, n = 12) was 8 (67) no. (%). The “Cytogenetics at follow-up: Chr 5 abnormalities” value ([6]; responders (n = 10), baseline 0) was 0 no, the “Cytogenetics at follow-up: Chr 7 abnormalities” value ([6]; responders (n = 10), baseline 1) was 1 no and the “Cytogenetics at follow-up: Other Chr abnormalities” value ([6]; responders (n = 10), baseline 2) was 0 no. For the same compound, the “Cytogenetics at follow-up: Complex” value ([6]; responders (n = 10), baseline 3) was 1 no, the “Cytogenetics at follow-up: Diploid” value ([6]; responders (n = 10), baseline 4) was 8 no and the “Cytogenetics at follow-up: Chr 7 abnormalities” value ([6]; treatment failure (n = 9), baseline 0, 5 not assessed) was 0 no. The “Cytogenetics at follow-up: Chr 5 abnormalities” value [6, 9] was 1 no, the “Cytogenetics at follow-up: Other Chr abnormalities” value [6, 9] was 0 no and the “Cytogenetics at follow-up: Diploid” value ([6]; treatment failure (n = 9), baseline 3, 5 not assessed) was 2 no. The “Cytogenetics at follow-up: Complex” value ([6]; treatment failure (n = 9), baseline 4, 5 not assessed) was 1 no.
